Experimental data published in ChEMBL document CHEMBL1817551, “Design of small molecule inhibitors of acetyl-CoA carboxylase 1 and 2 showing reduction of hepatic malonyl-CoA levels in vivo in obese Zucker rats” (Bioorg Med Chem, 2011).
≈ marks a conversion by molar mass, not a printed value.

How the values were obtained:
[1] = biological target: Acetyl-CoA carboxylase 2 (Homo sapiens, UniProt O00763); assay: Inhibition of human recombinant his-tagged ACC2 expressed in baculovirus/Sf9 cell assessed as inorganic phosphate formation […] measured after 1.5 hrs by Malachite green reagent method
Chain of Acetyl-CoA carboxylase 2 (O00763 whole entry): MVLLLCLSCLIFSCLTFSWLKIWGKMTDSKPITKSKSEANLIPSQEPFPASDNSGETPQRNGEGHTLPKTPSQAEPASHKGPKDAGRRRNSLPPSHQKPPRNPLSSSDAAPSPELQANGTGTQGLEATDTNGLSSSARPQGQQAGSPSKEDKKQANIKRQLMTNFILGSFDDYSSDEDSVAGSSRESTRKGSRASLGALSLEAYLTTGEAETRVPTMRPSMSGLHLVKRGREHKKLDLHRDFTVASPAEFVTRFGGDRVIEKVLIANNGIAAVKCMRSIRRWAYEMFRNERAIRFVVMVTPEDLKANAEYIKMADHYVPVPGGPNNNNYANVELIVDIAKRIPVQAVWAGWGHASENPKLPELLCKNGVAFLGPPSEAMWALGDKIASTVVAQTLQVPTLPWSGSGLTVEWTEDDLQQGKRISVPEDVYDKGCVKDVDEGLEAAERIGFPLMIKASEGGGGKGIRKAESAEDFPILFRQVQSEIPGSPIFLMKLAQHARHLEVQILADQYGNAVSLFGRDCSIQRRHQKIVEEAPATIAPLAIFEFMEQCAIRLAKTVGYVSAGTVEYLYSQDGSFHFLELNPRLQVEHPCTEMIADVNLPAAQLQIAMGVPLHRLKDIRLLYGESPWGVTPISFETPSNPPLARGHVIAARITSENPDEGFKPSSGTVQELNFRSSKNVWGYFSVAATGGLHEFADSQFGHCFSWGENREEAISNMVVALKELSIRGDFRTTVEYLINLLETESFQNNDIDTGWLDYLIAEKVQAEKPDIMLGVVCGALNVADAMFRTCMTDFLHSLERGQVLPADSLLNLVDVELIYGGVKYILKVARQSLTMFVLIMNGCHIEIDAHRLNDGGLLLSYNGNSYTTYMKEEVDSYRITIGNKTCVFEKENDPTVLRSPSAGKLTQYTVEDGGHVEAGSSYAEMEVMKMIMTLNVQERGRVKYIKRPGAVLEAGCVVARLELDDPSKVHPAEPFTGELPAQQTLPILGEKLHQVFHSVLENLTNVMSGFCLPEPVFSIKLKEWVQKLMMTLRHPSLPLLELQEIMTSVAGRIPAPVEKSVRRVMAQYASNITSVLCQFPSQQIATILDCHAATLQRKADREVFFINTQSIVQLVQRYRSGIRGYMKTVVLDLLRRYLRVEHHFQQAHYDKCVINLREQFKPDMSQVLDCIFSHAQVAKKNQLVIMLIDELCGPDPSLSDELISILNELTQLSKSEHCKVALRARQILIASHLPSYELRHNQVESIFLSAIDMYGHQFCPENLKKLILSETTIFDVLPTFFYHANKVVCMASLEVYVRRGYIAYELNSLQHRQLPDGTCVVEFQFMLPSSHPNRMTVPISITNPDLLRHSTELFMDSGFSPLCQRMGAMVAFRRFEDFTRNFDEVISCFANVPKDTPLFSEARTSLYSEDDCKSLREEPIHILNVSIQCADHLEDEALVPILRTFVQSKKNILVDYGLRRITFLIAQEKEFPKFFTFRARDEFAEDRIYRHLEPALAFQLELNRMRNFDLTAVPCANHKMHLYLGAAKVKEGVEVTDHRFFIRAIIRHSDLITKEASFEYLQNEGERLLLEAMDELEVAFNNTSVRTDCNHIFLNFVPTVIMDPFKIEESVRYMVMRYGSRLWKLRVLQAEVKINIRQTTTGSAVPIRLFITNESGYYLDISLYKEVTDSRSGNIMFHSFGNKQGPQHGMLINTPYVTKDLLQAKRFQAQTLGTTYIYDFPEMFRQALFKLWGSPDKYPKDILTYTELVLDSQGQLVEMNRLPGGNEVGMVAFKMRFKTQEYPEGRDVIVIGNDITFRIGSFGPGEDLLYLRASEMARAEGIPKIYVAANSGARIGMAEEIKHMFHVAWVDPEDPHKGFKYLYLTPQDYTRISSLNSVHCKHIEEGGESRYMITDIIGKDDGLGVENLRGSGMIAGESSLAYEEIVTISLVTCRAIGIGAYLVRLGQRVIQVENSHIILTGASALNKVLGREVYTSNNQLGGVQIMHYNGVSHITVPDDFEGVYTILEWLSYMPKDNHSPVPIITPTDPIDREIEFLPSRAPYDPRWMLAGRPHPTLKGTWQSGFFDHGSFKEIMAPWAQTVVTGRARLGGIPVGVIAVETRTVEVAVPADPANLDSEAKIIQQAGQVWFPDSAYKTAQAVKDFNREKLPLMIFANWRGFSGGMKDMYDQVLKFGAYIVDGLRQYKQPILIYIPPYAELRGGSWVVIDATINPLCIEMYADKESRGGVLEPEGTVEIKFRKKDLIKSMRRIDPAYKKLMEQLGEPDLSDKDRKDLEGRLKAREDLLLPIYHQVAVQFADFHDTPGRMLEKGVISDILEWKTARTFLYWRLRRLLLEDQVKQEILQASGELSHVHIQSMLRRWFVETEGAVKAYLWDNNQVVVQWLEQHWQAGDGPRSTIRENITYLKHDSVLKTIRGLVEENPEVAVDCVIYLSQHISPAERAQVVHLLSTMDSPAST

[2] = biological target: Acetyl-CoA carboxylase 1 (Homo sapiens, UniProt Q13085); assay: Inhibition of human recombinant his-tagged ACC1 expressed in baculovirus/Sf9 cell assessed as inorganic phosphate formation […] measured after 1.5 hrs by Malachite green reagent method
[3] = Lipophilicity, log D of the compound; assay type: physicochemical; details: octanol/water
[4] = Apparent permeability from apical to basolateral side of human Caco2 cells at pH 7.4 by LCMS; assay type: ADME, cell-based; details: Caco-2, pH 7.4
[5] = Half life in C57BL/6 mouse at 33 umol/kg, po; assay type: ADME, organism-based; details: in vivo
[6] = Volume of distribution in C57BL/6 mouse at 33 umol/kg, iv and po; assay type: ADME, organism-based; details: in vivo
[7] = Oral bioavailability in C57BL/6 mouse at 33 umol/kg; assay type: ADME, organism-based; details: in vivo
[8] = Clearance in C57BL/6 mouse at 33 umol/kg, iv and po; assay type: ADME, organism-based; details: in vivo
[9] = Intrinsic clearance in human liver microsome at 1 uM after 30 mins by LC-UV/MS analysis; assay type: ADME; details: liver microsomes
[10] = Solubility of the compound after 16 hrs by LC-UV/MS analysis; assay type: physicochemical
[11] = Clearance in Sprague-Dawley rat at 3 to 5 umol/kg, iv; assay type: ADME, organism-based; details: in vivo
[12] = Oral bioavailability in C57BL/6 mouse at 10 umol/kg; assay type: ADME, organism-based; details: in vivo
[13] = Clearance in C57BL/6 mouse at 5 umol/kg, iv and 10 umol/kg, po; assay type: ADME, organism-based; details: in vivo
[14] = Half life in C57BL/6 mouse at 10 umol/kg, po; assay type: ADME, organism-based; details: in vivo
[15] = biological target: Acetyl-CoA carboxylase 1 (Rattus norvegicus, UniProt P11497); assay: Inhibition of rat ACC1 assessed as inorganic phosphate generation preincubated for 5 mins measured after 1.5 hrs using Malachite green reagent method
[16] = biological target: Acetyl-Coenzyme A carboxylase 2 (Rattus norvegicus, UniProt Q1HEC0); assay: Inhibition of ACC2 […] preincubated for 15 mins measured after 1.5 hrs using Malachite green reagent method
Chain of Acetyl-Coenzyme A carboxylase 2 (Q1HEC0 whole entry): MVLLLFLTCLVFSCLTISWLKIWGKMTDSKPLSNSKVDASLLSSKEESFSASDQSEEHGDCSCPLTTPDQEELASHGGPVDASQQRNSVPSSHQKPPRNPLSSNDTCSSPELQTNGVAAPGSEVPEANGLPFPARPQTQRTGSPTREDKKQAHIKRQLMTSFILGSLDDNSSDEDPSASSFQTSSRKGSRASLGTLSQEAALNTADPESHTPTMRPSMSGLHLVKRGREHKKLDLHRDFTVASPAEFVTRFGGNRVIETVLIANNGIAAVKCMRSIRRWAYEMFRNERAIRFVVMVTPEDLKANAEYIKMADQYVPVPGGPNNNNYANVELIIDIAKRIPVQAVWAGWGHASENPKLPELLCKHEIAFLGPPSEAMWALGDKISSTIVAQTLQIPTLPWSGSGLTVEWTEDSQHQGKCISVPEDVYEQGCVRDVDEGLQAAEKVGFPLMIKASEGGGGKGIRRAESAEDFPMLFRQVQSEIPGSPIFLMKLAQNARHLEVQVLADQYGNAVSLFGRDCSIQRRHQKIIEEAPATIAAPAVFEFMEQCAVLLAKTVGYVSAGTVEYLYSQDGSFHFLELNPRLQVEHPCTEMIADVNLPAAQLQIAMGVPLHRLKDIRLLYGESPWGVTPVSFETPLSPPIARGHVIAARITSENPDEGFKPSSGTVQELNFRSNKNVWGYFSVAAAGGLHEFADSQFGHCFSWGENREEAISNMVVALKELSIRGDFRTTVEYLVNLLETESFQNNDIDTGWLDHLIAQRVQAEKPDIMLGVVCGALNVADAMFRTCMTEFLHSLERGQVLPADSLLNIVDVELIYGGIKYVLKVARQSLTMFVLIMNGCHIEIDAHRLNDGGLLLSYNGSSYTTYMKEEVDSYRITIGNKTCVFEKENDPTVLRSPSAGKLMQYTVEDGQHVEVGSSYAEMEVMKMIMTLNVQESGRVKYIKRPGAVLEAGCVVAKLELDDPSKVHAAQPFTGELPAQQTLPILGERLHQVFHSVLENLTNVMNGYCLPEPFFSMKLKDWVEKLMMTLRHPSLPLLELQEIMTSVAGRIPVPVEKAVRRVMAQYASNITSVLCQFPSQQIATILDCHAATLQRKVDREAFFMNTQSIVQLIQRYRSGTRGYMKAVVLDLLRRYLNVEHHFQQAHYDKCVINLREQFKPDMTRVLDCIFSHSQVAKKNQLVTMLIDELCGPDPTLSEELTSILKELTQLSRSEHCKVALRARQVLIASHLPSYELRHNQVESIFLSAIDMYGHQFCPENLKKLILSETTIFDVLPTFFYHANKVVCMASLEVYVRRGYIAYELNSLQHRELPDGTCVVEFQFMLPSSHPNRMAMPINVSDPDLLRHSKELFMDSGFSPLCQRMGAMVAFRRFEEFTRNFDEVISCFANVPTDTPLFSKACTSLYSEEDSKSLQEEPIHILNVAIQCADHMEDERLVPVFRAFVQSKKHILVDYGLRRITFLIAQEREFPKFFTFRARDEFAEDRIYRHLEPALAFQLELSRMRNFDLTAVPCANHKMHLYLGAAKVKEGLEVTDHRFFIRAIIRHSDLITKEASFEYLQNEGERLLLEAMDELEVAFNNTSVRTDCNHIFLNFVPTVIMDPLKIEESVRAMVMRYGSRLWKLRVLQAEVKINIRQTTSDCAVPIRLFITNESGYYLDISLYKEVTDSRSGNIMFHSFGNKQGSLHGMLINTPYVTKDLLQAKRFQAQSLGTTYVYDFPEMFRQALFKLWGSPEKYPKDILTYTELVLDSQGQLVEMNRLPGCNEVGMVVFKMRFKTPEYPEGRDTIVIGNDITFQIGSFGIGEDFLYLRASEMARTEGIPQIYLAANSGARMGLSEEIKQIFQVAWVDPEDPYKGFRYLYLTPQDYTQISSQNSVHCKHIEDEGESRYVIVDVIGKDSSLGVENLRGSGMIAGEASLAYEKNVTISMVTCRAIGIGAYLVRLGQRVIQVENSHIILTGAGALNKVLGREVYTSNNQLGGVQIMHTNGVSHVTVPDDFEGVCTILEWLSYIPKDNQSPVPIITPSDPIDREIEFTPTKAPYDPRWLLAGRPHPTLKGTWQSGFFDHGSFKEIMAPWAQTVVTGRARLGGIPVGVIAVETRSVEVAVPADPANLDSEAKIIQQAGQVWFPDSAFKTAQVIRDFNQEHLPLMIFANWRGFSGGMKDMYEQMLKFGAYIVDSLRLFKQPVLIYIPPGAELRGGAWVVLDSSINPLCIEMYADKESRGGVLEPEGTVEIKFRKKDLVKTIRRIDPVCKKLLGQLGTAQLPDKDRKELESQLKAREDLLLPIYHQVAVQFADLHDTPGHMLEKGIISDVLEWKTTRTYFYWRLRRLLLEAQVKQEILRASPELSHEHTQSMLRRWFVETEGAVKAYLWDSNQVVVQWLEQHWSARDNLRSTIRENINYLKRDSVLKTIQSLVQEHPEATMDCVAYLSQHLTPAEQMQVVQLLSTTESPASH

[17] = Fraction unbound in human plasma at 10 uM after 18 hrs by equilibrium dialysis method; assay type: ADME, cell-free
[18] = system: Rattus norvegicus; assay: Antiobesity activity in obese Zucker rat assessed as reduction in hepatic malonyl-coA level, iv administered 2 hrs; assay type: functional; set-up: scale not given: the % may be the effect or the level left
How it was run: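 Obese Zucker rats were anaesthetized with Inactin (180 mg/kg ip), tracheotomized and fitted with carotid and jugular catheters. After 1.5 h post-surgery stabilization at 37.5 °C, compound or vehicle was infused iv; lean vehicle controls were included. Hepatic malonyl-CoA was measured by ion-pair HPLC–negative ESI MS/MS against a ¹³C₃ internal standard and related to plasma free exposure (fu×Cp/rat ACC2 IC50).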

[19] = Volume of distribution in C57BL/6 mouse at 5 umol/kg, iv and 10 umol/kg, po; assay type: ADME, organism-based; details: in vivo

| IC50 [1] [µM] | IC50 [2] [µM] | logD [3] | Compound | further results |
| --- | --- | --- | --- | --- |
| 0.089 | 0.78 | 3.2 | CC(C)(C)OC(=O)NC[C@H]1CC[C@H](CNC(=O)c2cc(N3CCC(CCN)CC3)nc3ccccc23)CC1 | Papp A→B [4]: 0.5 ×10⁻⁶ cm/s |
| – | – | 3 | CN(C)CCOC1CN(c2cc(C(=O)NC[C@H]3CC[C@H](CNC(=O)OC(C)(C)C)CC3)c3ccccc3n2)C1 | – |
| 1.7 | 9.9 | 3.6 | CN(C)CCC1CCN(c2cc(C(=O)NC[C@H]3CC[C@H](COC(=O)NC(C)(C)C)CC3)c3ccccc3n2)CC1 | – |
| 0.13 | 1 | 4 | CN(C)CCC1CCN(c2cc(C(=O)NC[C@H]3CC[C@H](CNC(=O)OCC(C)(C)C)CC3)c3ccccc3n2)CC1 | half-life [5]: 2.9 h; Vd [6]: 9.6 L/kg; bioavailability [7]: 115%; clearance [8]: 52 mL/min/kg |
| – | – | 5.3 | Cc1cc(C(=O)NC[C@H]2CC[C@H](CNC(=O)OC(C)(C)C)CC2)cc(-c2ccccc2)n1 | – |
| 3.6 | – | – | O=C(c1cc(-c2ccccc2)nc2ccccc12)N1CCN(Cc2ccc3c(c2)OCO3)CC1 | – |
| – | 1.1 | 4.4 | CC(C)(C)OC(=O)NC[C@H]1CC[C@H](CNC(=O)c2cc(-c3ccncc3)nc3ccccc23)CC1 | microsomal CLint at 1 µM [9]: 146 µL/min/mg; solubility at 16 h [10]: < 1 µM |
| – | 1 | 3.6 | CC(C)(C)OC(=O)NC[C@H]1CC[C@H](CNC(=O)c2cc(N3CCC(CCN4CC(O)C4)CC3)nc3ccccc23)CC1 | clearance [11]: 70 mL/min/kg; bioavailability [12]: 135%; microsomal CLint at 1 µM [9]: 16 µL/min/mg; clearance [13]: 33 mL/min/kg; half-life [14]: 4.3 h; IC50 [15]: 0.25 µM; IC50 [16]: 0.15 µM; fraction unbound at 18 h, 10 µM [17]: 0.033; solubility at 16 h [10]: 80 µM (≈ 46.4 µg/mL); Activity [18]: 50%; Vd [19]: 3.6 L/kg |
| 0.69 | 4.3 | 3.2 | CC(C)(C)OC(=O)NC[C@H]1CC[C@H](CNC(=O)c2cc(N3CCC(CN)CC3)nc3ccccc23)CC1 | – |
| 0.69 | – | – | CC(C)(C)OC(=O)NC[C@H]1CC[C@H](CNS(=O)(=O)c2cc(-c3ccccc3)nc3ccccc23)CC1 | – |
| 2.5 | – | – | CC(C)(C)OC(=O)NC[C@H]1CC[C@H](CNS(=O)(=O)c2ccc3ccccc3c2)CC1 | – |
| – | 1.7 | 3.2 | CC(C)(C)OC(=O)NC[C@H]1CC[C@H](CNC(=O)c2cc(-c3ccc(CN)cc3)nc3ccccc23)CC1 | – |
| – | – | 5 | Cc1noc(C)c1-c1cc(C(=O)NC[C@H]2CC[C@H](CNC(=O)OC(C)(C)C)CC2)c2ccccc2n1 | – |
| 1 | – | – | CC(C)(C)OC(=O)NC[C@H]1CC[C@@H](CNC(=O)c2cc(-c3ccccc3)nc3ccccc23)CC1 | – |
| – | – | 4.7 | CC(C)(C)OC(=O)NC[C@H]1CC[C@H](CNC(=O)c2ccnc(-c3ccccc3)c2)CC1 | – |
